Source: PubChem BioAssay
Calls of active or inactive are those of the source.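 Rule for the calls, unless noted: active = Her2 level under about 52% in both replicate screens, with viability over 70% of control (limit read from the data); inconclusive = Her2 under the limit in one screen only, or viability under 70%; inactive = Her2 level above the set limit.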

Assays:
[1] = reducers of endogenous Her2 protein level, primary screen, SKBR3 breast tumor cells, AlphaScreen, ATP viability (AID 461); conditions: 18-24 h, measured here: SKBR3 viability, ATP luminescence, at 10 µM;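 for Her2 level: lower value means less Her2 protein in the cells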;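 for viability: percent of carrier control wells set as 100% viability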
[2] = target: Receptor tyrosine-protein kinase erbB-2 (Homo sapiens) (UniProt P04626); assay: as above; conditions: 18-24 h, at 10 µM, stronger effect = lower value
[3] = SK-BR-3 cell growth inhibitors, pilot screen, 24 h, human (AID 572;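 active = viability at or below 10% of carrier control in both of two separate runs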;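 note: compound exposure lasted between 18 and 24 h rather than exactly 24 h; 100% = carrier-treated control wells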); conditions: SK-BR-3 viability, CellTiter-Glo luminescence, at 10 µM, stronger effect = lower value
[4] = HUVEC growth inhibition – cell-based, human, primary screen (AID 575;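 active = viability at or below 30% in both replicate assays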;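 note: 100% = median of untreated cell wells with 0.1% DMSO on each plate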); conditions: HUVEC proliferation, CellTiter-Glo luminescence, 72 h; at 10 µM; stronger effect = lower value
In short: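 System – primary HUVEC, no more than 12 passages · Medium – Low-serum (2% FBS) EBM, supplemented · Times – 72 h exposure, 37 °C, 5% CO2, 30 min RT equilibration · Measured by – luminescent ATP assay · Read-out – % viability relative to median vehicle-well signal on each plate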

[5] = growth inhibitors of H69AR lung tumor, primary screen, human, duplicate replicates (AID 580;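 active = viability at or under a set limit in both replicates, limit being median viability minus 3 SD, cut at about 48% in these data, passing the limit was not always enough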;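 note: 100% = mean luminescence of untreated wells and 0% = no signal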); conditions: H69AR lung tumor cells viability, ATP luminescence, 72 h; at 10 µM; stronger effect = lower value
[6] = reversal of MRP1-mediated doxorubicin resistance, pilot screen, H69AR cells, doxorubicin co-treatment (AID 601;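 active = viability loss from added drug above about 55%, and viability with drug at most 40%, in both replicates, limit read from the data, passing the limit was not always enough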); conditions: CellTiter-Glo, 72 h, at 10 µM; for differential viability (reversal): stronger effect = higher value
[7] = 384-well plate pilot, post-Golgi transport modulator project, inhibition of yeast transport mutant growth (AID 636; in the data active = inhibition above about 31%); conditions: absorbance 615 nm, about 18 h, stronger effect = higher value
[8] = growth suppression of yeast trafficking mutant, preliminary HTS, modulators of trafficking downstream of Golgi apparatus project, 1536-format plate, OD 615 nm (AID 637; in the data active = inhibition above about 30%); conditions: yeast transport mutant growth, absorbance 615 nm, 18 h; stronger effect = higher value
[9] = H69AR cells + 2 uM doxorubicin, measured here: viability with 2 uM doxorubicin, stronger effect = lower value
[10] = H69AR cells, compound alone cytotoxicity

Receptor tyrosine-protein kinase erbB-2 (Homo sapiens), sequence (P04626 whole entry, looked up): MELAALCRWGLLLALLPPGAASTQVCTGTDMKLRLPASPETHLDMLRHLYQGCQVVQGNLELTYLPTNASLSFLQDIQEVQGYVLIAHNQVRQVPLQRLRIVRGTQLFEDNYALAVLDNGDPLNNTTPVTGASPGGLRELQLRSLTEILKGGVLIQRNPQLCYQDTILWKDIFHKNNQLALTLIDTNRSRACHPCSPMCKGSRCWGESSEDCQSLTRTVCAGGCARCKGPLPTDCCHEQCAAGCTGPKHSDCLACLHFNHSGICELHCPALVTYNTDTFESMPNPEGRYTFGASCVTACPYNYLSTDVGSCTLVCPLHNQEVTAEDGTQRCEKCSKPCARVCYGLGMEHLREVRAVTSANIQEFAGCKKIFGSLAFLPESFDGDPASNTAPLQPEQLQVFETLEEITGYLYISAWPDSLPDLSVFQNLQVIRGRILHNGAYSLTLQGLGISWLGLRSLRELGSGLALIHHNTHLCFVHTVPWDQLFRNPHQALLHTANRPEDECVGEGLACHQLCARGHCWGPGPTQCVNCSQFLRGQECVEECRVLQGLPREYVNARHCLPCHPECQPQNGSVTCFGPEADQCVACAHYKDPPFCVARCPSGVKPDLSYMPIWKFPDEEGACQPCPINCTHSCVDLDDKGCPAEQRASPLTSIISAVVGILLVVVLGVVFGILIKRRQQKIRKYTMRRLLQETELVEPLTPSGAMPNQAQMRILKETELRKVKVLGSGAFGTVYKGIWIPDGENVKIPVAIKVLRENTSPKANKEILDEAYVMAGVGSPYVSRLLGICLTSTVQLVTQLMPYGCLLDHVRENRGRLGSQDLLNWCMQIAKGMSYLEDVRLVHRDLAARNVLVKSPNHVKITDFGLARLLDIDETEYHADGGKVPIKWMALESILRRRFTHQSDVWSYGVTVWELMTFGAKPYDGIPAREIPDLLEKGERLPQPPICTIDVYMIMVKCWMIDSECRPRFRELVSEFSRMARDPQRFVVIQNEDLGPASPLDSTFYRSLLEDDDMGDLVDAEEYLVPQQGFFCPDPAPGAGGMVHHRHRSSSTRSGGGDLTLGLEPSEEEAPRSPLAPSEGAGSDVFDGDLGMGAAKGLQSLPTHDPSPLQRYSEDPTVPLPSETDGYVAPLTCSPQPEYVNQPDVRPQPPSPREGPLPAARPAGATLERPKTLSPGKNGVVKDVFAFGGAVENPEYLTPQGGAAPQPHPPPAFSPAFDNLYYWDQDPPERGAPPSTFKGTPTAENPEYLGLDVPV

| Compound | viability [1] [%] | Her2 level [2] | viability [3] | viability [4] | viability [5] | differential viability (reversal) ([6]; H69AR cells + 2 uM doxorubicin) | viability [6, 9] [%] | viability [6, 10] [%] | inhibition [7] | inhibition [8] |
| --- | --- | --- | --- | --- | --- | --- | --- | --- | --- | --- |
| CCc1ccccc1NC(=O)CN(c1cccc(OC)c1)S(C)(=O)=O | 112 | 124% (inactive) | 112% (inactive) | 110% (inactive) | 100% (inactive) | 14.6% (inactive) | 85.8 | 100 | -4% (inactive) | -7.74% (inactive) |
| CN(C=C1C(=O)CC(C)(C)CC1=O)CCN1CCNCC1 | 120 | 102% (inactive) | 120% (inactive) | 90.3% (inactive) | 96% (inactive) | 10.2% (inactive) | 85.8 | 96 | -4.21% (inactive) | 2.13% (inactive) |
| Cc1nc2ncnn2c(Nc2ccc3c(c2)OCCO3)c1C | 91 | 110% (inactive) | 91% (inactive) | 106% (inactive) | 73.7% (inactive) | -23.6% (inactive) | 97.3 | 73.7 | 2.8% (inactive) | 26.1% (inactive) |
| CCCCOc1ccc(C(=O)Nn2cnnc2)cc1 | 95.5 | 87% (inactive) | 95.5% (inactive) | 84.5% (inactive) | 89.5% (inactive) | 0.185% (inactive) | 89.4 | 89.5 | -5% (inactive) | -2% (inactive) |
| COc1ccc(-c2noc(COc3ccc4ccccc4c3Br)n2)cc1OC | 129 | 104% (inactive) | 129% (inactive) | 112% (inactive) | 80.8% (inactive) | 5.36% (inactive) | 75.5 | 80.8 | -4.21% (inactive) | -3.23% (inactive) |
| Cc1cccc2sc(NC(=O)Cn3cccc3)nc12 | 87 | 93.5% (inactive) | 87% (inactive) | 107% (inactive) | 89.6% (inactive) | -8.27% (inactive) | 97.8 | 89.6 | -1.67% (inactive) | -1.83% (inactive) |
| CC(C)CN(C(=O)COC(=O)Cc1n[nH]c(=O)c2ccccc12)C1CCS(=O)(=O)C1 (stereo not given) | 97.5 | 98.5% (inactive) | 97.5% (inactive) | 93.6% (inactive) | 90.1% (inactive) | 4.47% (inactive) | 85.7 | 90.1 | -3.12% (inactive) | -1.75% (inactive) |
| O=C1NC(Cc2c[nH]c3ccccc23)C(=O)N1CCOc1ccccc1 (stereo not given) | 79.5 | 89% (inactive) | 79.5% (inactive) | 73.2% (inactive) | 94.4% (inactive) | 0.2% (inactive) | 94.2 | 94.4 | -2.76% (inactive) | -1.83% (inactive) |
| COc1cc(C2C(C#N)=C(N)OC3=C2C(=O)CC(C)(C)C3)ccc1OC(=O)N1CCOCC1 (stereo not given) | 84.5 | 94.5% (inactive) | 84.5% (inactive) | 97.6% (inactive) | 98.8% (inactive) | 4.58% (inactive) | 94.2 | 98.8 | 1.49% (inactive) | -7.54% (inactive) |
| CC(C)(C)c1cc(C(=S)N2CCN(CCO)CC2)cc(C(C)(C)C)c1O | 123 | 86% (inactive) | 123% (inactive) | 94.7% (inactive) | 96.2% (inactive) | 17.4% (inactive) | 78.8 | 96.2 | -6.13% (inactive) | 2.42% (inactive) |
| CCCCCc1c(O)c2ccccc2[nH]c1=O | 108 | 91.5% (inactive) | 108% (inactive) | 124% (inactive) | 98.1% (inactive) | 3.62% (inactive) | 94.5 | 98.1 | -1.71% (inactive) | 2.46% (inactive) |
| CCOC(=O)/C(C#N)=C1\Nc2ccccc2N=C1N(CC(C)C)CC(C)C | 80 | 104% (inactive) | 80% (inactive) | 86.2% (inactive) | 84.2% (inactive) | -5.4% (inactive) | 89.6 | 84.2 | -4.13% (inactive) | -2.79% (inactive) |
| Cc1cccc(-c2cc3nc(C)cc(NCCCN(C)C)n3n2)c1 | 91.5 | 87.5% (inactive) | 91.5% (inactive) | 57.5% (inactive) | 82.8% (inactive) | 6.94% (inactive) | 75.8 | 82.8 | -6.93% (inactive) | 1.97% (inactive) |
| Cc1cccc(-c2noc(CCC(=O)Nc3ccccc3)n2)c1 | 106 | 93% (inactive) | 106% (inactive) | 79.4% (inactive) | 91.2% (inactive) | 6.29% (inactive) | 84.9 | 91.2 | -7.3% (inactive) | -11.2% (inactive) |
| FC(F)(F)c1cc(-c2ccccc2)nc(N2CCCCC2)n1 | 101 | 102% (inactive) | 101% (inactive) | 101% (inactive) | 98.1% (inactive) | -3% (inactive) | 101 | 98.1 | -4.53% (inactive) | 5.57% (inactive) |
| O=S(=O)(c1ccc(Br)s1)N1CCCCC1 | 96.5 | 97.5% (inactive) | 96.5% (inactive) | 89.5% (inactive) | 94% (inactive) | 2.88% (inactive) | 91.1 | 94 | -1.32% (inactive) | -2.13% (inactive) |
| CCOCC(=O)Nc1ccc(S(=O)(=O)N2CCOCC2)cc1 | 95 | 85% (inactive) | 95% (inactive) | 92.3% (inactive) | 82.5% (inactive) | 6.46% (inactive) | 76.1 | 82.5 | -4.67% (inactive) | -2.7% (inactive) |
| O=C(CC1CCS(=O)(=O)C1)Nc1ccc[nH]c1=O (stereo not given) | 102 | 82.5% (inactive) | 102% (inactive) | 88.1% (inactive) | 106% (inactive) | 14.1% (inactive) | 92.3 | 106 | -4.74% (inactive) | -8% (inactive) |
| Cc1[nH]c(=O)[nH]c(=O)c1S(=O)(=O)N(C)Cc1ccccc1 | 108 | 106% (inactive) | 108% (inactive) | 96.2% (inactive) | 105% (inactive) | 12.3% (inactive) | 92.5 | 105 | -0.66% (inactive) | -4.6% (inactive) |
| COc1ccccc1NC(=O)CSc1nnc(-c2ccncc2)n1CC1CCCO1 (stereo not given) | 97 | 91% (inactive) | 97% (inactive) | 103% (inactive) | 96.7% (inactive) | 6.53% (inactive) | 90.1 | 96.7 | -5.33% (inactive) | -3.81% (inactive) |
| Cc1c(NC2=NC3(CCCCC3)Cc3ccccc32)c(=O)n(-c2ccccc2)n1C | 79.5 | 108% (inactive) | 79.5% (inactive) | 95.5% (inactive) | 92.5% (inactive) | 5.08% (inactive) | 87.5 | 92.5 | -5.13% (inactive) | 2.67% (inactive) |
| CCc1nnc(NC(=O)CN2CCN(c3ccccc3OC)CC2)s1 | 99.5 | 89% (inactive) | 99.5% (inactive) | 64.9% (inactive) | 50.7% (inactive) | 25.5% (inactive) | 25.2 | 50.7 | -0.39% (inactive) | -5.56% (inactive) |
| COCCOC(=O)C1=C(C)Nc2ncnn2C1c1ccc(F)cc1 (stereo not given) | 90 | 87.5% (inactive) | 90% (inactive) | 103% (inactive) | 85.8% (inactive) | 3.85% (inactive) | 82 | 85.8 | -3.6% (inactive) | -1.48% (inactive) |
| O=C(O)CC1SC(=Nc2cccc(C(F)(F)F)c2)NC1=O (stereo not given) | 111 | 94.5% (inactive) | 111% (inactive) | 104% (inactive) | 103% (inactive) | 9.34% (inactive) | 93.2 | 103 | -1.45% (inactive) | 1.29% (inactive) |
| CC1=NC(Nc2nc(C)c3ccccc3n2)=NC(C)(C)C1 | 78.5 | 72.5% (inactive) | 78.5% (inactive) | 74.3% (inactive) | 62.4% (inactive) | -14.6% (inactive) | 77 | 62.4 | -0.39% (inactive) | -7.38% (inactive) |
| CC(Oc1ccc(Cl)cc1Cl)c1nc(-c2ccc(NC(=O)c3cccnc3)cc2)no1 (stereo not given) | 93.5 | 74.5% (inactive) | 93.5% (inactive) | 55% (inactive) | 8.04% (active) | -10.7% (inactive) | 18.8 | 8.04 | 0% (inactive) | 22.2% (inactive) |
| COCCN1CCN(c2c(C)c(C)nc3cc(-c4cccc(OC)c4)nn23)CC1 | 100 | 83.5% (inactive) | 100% (inactive) | 91.1% (inactive) | 95.4% (inactive) | 12.7% (inactive) | 82.7 | 95.4 | -5.45% (inactive) | -1.43% (inactive) |
| CCN(CCCNC(=O)CCNC(=O)Cn1ccc2ccccc2c1=O)c1ccccc1 | 97.5 | 87.5% (inactive) | 97.5% (inactive) | 109% (inactive) | 98.3% (inactive) | 11.8% (inactive) | 86.5 | 98.3 | -5.47% (inactive) | -2.86% (inactive) |
| O=c1[nH]c(=O)n(C2CCCCCC2)c(O)c1C=NCc1ccc(F)cc1 | 90 | 86.5% (inactive) | 90% (inactive) | 90.1% (inactive) | 81.5% (inactive) | -4.79% (inactive) | 86.3 | 81.5 | -6.8% (inactive) | -2.22% (inactive) |
